How the values were obtained:
UO-31 = experiment: Antiproliferative activity against human UO-31 cells assessed as cell growth at 0.0000001 M incubated for 48 hrs by SRB assay relative to control; assay type: functional; conditions: dose 100 nM, read-out: Activity
CAKI-1 [1] = experiment: Growth inhibition against human CAKI-1 cells incubated for 48 hrs by sulforhodamine B assay; assay type: functional
SN12C [2] = experiment: Antiproliferative activity against human SN12C cells assessed as cell growth at 0.00000001 M incubated for 48 hrs by SRB assay relative to control; assay type: functional; conditions: dose 10 nM, read-out: Activity
CAKI-1 [3] = experiment: Growth inhibition against human CAKI-1 cells assessed as total growth inhibitory concentration incubated for 48 hrs by sulforhodamine B assay; assay type: functional
HT-29 = experiment: Antiproliferative activity against human HT-29 cells assessed as cell growth at 0.0000001 M incubated for 48 hrs by SRB assay relative to control; assay type: functional; conditions: dose 100 nM, read-out: Activity
In short: (§1)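 NCI-60 five-dose screen (10^-4 to 10^-8 M). Cells grown in RPMI 1640 with 5% FBS and 2 mM L-glutamine, plated at 5,000-40,000 cells/well and preincubated 24 h. Drug given from DMSO stock, then 48 h at 37 °C, 5% CO2. For adherent lines, cells fixed with cold TCA, SRB-stained and read at 515 nm. Percent growth taken against time-zero and untreated control.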

HL-60 = experiment: Antiproliferative activity against human HL-60 cells assessed as cell growth at 0.000001 M incubated for 48 hrs by SRB assay relative to control; assay type: functional; conditions: read-out: Activity; in short: as §1
SK-OV-3 [4] = experiment: Antiproliferative activity against human SK-OV-3 cells assessed as cell growth at 0.0001 M incubated for 48 hrs by SRB assay relative to control; assay type: functional; conditions: read-out: Activity
PC-3 [5] = experiment: Antiproliferative activity against human PC-3 cells assessed as cell growth at 0.0000001 M incubated for 48 hrs by SRB assay relative to control; assay type: functional; conditions: dose 100 nM, read-out: Activity
MOLT-4 = experiment: Antiproliferative activity against human MOLT-4 cells assessed as cell growth inhibition by measuring lethal concentration incubated for 48 hrs by sulforhodamine B assay; assay type: functional; conditions: read-out: LC50 (the source's name)
KM12 [6] = experiment: Antiproliferative activity against human KM12 cells assessed as cell growth at 0.00001 M incubated for 48 hrs by SRB assay relative to control; assay type: functional; conditions: read-out: Activity
OVCAR-3 [7] = experiment: Antiproliferative activity against human OVCAR-3 cells assessed as cell growth at 0.0000001 M incubated for 48 hrs by SRB assay relative to control; assay type: functional; conditions: dose 100 nM, read-out: Activity
A549 [8] = experiment: Growth inhibition against human A549 cells incubated for 48 hrs by sulforhodamine B assay; assay type: functional
SN12C [9] = experiment: Antiproliferative activity against human SN12C cells assessed as cell growth at 0.00001 M incubated for 48 hrs by SRB assay relative to control; assay type: functional; conditions: read-out: Activity
Albumin = Albumin (Bos taurus, UniProt P02769); experiment: Binding affinity to bovine serum albumin assessed as binding constant by Stern-Volmer equation based fluorescence spectroscopic method; conditions: cattle
OVCAR-8 = experiment: Antiproliferative activity against human OVCAR-8 cells assessed as cell growth at 0.00000001 M incubated for 48 hrs by SRB assay relative to control; assay type: functional; conditions: dose 10 nM, read-out: Activity
Hs-578T = experiment: Antiproliferative activity against human Hs-578T cells assessed as cell growth inhibition by measuring lethal concentration incubated for 48 hrs by sulforhodamine B assay; assay type: functional; conditions: read-out: LC50 (the source's name)
SK-OV-3 [10] = experiment: Antiproliferative activity against human SK-OV-3 cells assessed as cell growth inhibition by measuring lethal concentration incubated for 48 hrs by sulforhodamine B assay; assay type: functional; conditions: read-out: LC50 (the source's name)
OVCAR-3 [11] = experiment: Antiproliferative activity against human OVCAR-3 cells assessed as cell growth at 0.0001 M incubated for 48 hrs by SRB assay relative to control; assay type: functional; conditions: read-out: Activity
PC-3 [12] = experiment: Antiproliferative activity against human PC-3 cells assessed as cell growth inhibition by measuring lethal concentration incubated for 48 hrs by sulforhodamine B assay; assay type: functional; conditions: read-out: LC50 (the source's name)
T47D = experiment: Antiproliferative activity against human T47D cells assessed as cell growth inhibition by measuring lethal concentration incubated for 48 hrs by sulforhodamine B assay; assay type: functional; conditions: read-out: LC50 (the source's name)
In short: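 NCI-60 five-dose screen (10^-4 to 10^-8 M, 10-fold dilutions; DMSO stocks). Cells in RPMI 1640 with 5% FBS and 2 mM L-glutamine, preincubated 24 h, then exposed 48 h at 37 °C, 5% CO2. Fixed with cold TCA, stained with 0.4% SRB, absorbance read at 515 nm. Time-zero plates used as reference. LC50 taken from [(Ti-Tz)/Tz]×100 […].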

M14 = experiment: Growth inhibition against human M14 cells incubated for 48 hrs by sulforhodamine B assay; assay type: functional
RPMI-8226 = experiment: Growth inhibition against human RPMI-8226 cells incubated for 48 hrs by sulforhodamine B assay; assay type: functional
SK-MEL-2 = experiment: Growth inhibition against human SK-MEL-2 cells assessed as total growth inhibitory concentration incubated for 48 hrs by sulforhodamine B assay; assay type: functional
ACHN = experiment: Antiproliferative activity against human ACHN cells assessed as cell growth at 0.000001 M incubated for 48 hrs by SRB assay relative to control; assay type: functional; conditions: read-out: Activity
In short: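 NCI-60 five-dose screen over 10^-4–10^-8 M (10-fold dilutions). Cells grown in RPMI 1640 with 5% FBS and 2 mM L-glutamine, seeded at 5,000–40,000 cells/well and preincubated 24 h. Drug from DMSO stock, 48 h at 37 °C, 5% CO2. Adherent cells TCA-fixed and stained with 0.4% SRB; A515 read. Percent growth = (Ti−Tz)/(C−Tz)×100, or (Ti−Tz)/Tz×100 when Ti<Tz.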

NCI-H322M = experiment: Antiproliferative activity against human NCI-H322M cells assessed as cell growth at 0.000001 M incubated for 48 hrs by SRB assay relative to control; assay type: functional; conditions: read-out: Activity
A549 [13] = experiment: Antiproliferative activity against human A549 cells assessed as cell growth inhibition by measuring lethal concentration incubated for 48 hrs by sulforhodamine B assay; assay type: functional; conditions: read-out: LC50 (the source's name)
IGROV-1 = experiment: Antiproliferative activity against human IGROV-1 cells assessed as cell growth at 0.000001 M incubated for 48 hrs by SRB assay relative to control; assay type: functional; conditions: read-out: Activity
KM12 [14] = experiment: Antiproliferative activity against human KM12 cells assessed as cell growth at 0.000001 M incubated for 48 hrs by SRB assay relative to control; assay type: functional; conditions: read-out: Activity
RXF 393 = experiment: Antiproliferative activity against human RXF 393 cells assessed as cell growth at 0.000001 M incubated for 48 hrs by SRB assay relative to control; assay type: functional; conditions: read-out: Activity
Malme-3M = experiment: Antiproliferative activity against human Malme-3M cells assessed as cell growth at 0.000001 M incubated for 48 hrs by SRB assay relative to control; assay type: functional; conditions: read-out: Activity
LOX IMVI = experiment: Antiproliferative activity against human LOX IMVI cells assessed as cell growth at 0.00001 M incubated for 48 hrs by SRB assay relative to control; assay type: functional; conditions: read-out: Activity
SK-MEL-28 = experiment: Antiproliferative activity against human SK-MEL-28 cells assessed as cell growth at 0.0001 M incubated for 48 hrs by SRB assay relative to control; assay type: functional; conditions: read-out: Activity
NCI-H226 = experiment: Antiproliferative activity against human NCI-H226 cells assessed as cell growth at 0.00000001 M incubated for 48 hrs by SRB assay relative to control; assay type: functional; conditions: dose 10 nM, read-out: Activity
HOP-92 = experiment: Growth inhibition against human HOP-92 cells incubated for 48 hrs by sulforhodamine B assay; assay type: functional

Sequence of Albumin (P02769 whole entry): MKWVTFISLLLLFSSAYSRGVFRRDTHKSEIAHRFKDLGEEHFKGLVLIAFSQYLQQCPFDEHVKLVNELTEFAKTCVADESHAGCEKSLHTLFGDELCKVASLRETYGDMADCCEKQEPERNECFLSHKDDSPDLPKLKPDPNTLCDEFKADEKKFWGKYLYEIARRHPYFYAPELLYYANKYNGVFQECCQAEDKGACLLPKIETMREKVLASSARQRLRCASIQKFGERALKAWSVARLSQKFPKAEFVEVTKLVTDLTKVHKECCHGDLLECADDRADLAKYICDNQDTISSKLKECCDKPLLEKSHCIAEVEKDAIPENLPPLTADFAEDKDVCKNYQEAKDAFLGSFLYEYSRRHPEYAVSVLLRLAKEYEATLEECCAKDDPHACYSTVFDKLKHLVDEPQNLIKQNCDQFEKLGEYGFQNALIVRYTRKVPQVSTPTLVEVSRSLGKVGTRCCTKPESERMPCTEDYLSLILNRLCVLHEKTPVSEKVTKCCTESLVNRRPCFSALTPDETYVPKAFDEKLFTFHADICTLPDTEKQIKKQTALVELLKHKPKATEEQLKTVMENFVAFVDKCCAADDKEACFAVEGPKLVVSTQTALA

SMILES | growth at 0.1 µM (UO-31) | GI50 (CAKI-1 [1]) | growth at 0.01 µM (SN12C [2]) | TGI (CAKI-1 [3]) | growth at 0.1 µM (HT-29) | growth at 1 µM (HL-60) | growth at 100 µM (SK-OV-3 [4]) | growth at 0.1 µM (PC-3 [5]) | CC50 (MOLT-4) | growth at 10 µM (KM12 [6]) | growth at 0.1 µM (OVCAR-3 [7]) | GI50 (A549 [8]) | growth at 10 µM (SN12C [9]) | Kb (Albumin) | growth at 0.01 µM (OVCAR-8) | CC50 (Hs-578T) | CC50 (SK-OV-3 [10]) | growth at 100 µM (OVCAR-3 [11]) | CC50 (PC-3 [12]) | CC50 (T47D) | further results
COc1ccc(-c2cn3ccnc3c(-c3ccc4ncn(C5CCCCC5)c4c3)n2)cc1 | 88% | 757 nM | 97% | > 100000 nM | 92% | 52% | -2% | 98% | > 100000 nM | 5% | 99% | 1830 nM | 16% | 4.68 10^5/M | 105% | > 100000 nM | > 100000 nM | 17% | > 100000 nM | > 100000 nM | GI50 (M14): 612 nM; GI50 (RPMI-8226): 2960 nM; TGI (SK-MEL-2): > 100000 nM; growth at 1 µM (ACHN): 40%; growth at 1 µM (NCI-H322M): 87%; CC50 (A549 [13]): > 100000 nM; growth at 1 µM (IGROV-1): 49%; growth at 1 µM (KM12 [14]): 57%; growth at 1 µM (RXF 393): 57%; growth at 1 µM (Malme-3M): 53%; growth at 10 µM (LOX IMVI): 17%; growth at 100 µM (SK-MEL-28): 36%; growth at 0.01 µM (NCI-H226): 101%; GI50 (HOP-92): 1180 nM
c1ccc(Cn2cnc3ccc(-c4nc(-c5ccc6c(c5)ncn6C5CCCCC5)cn5ccnc45)cc32)cc1 | 86% | 2450 nM | 102% | > 100000 nM | 97% | 113% | 6% | 96% | > 100000 nM | -41% | 100% | 2330 nM | -32% | 1.08 10^5/M | 106% | > 100000 nM | > 100000 nM | -19% | > 100000 nM | > 100000 nM | GI50 (M14): 1450 nM; GI50 (RPMI-8226): 1150 nM; TGI (SK-MEL-2): 4850 nM; growth at 1 µM (ACHN): 87%; growth at 1 µM (NCI-H322M): 89%; CC50 (A549 [13]): > 100000 nM; growth at 1 µM (IGROV-1): 73%; growth at 1 µM (KM12 [14]): 93%; growth at 1 µM (RXF 393): 62%; growth at 1 µM (Malme-3M): 91%; growth at 10 µM (LOX IMVI): -90%; growth at 100 µM (SK-MEL-28): 13%; growth at 0.01 µM (NCI-H226): 103%; GI50 (HOP-92): 1250 nM
